This is one part of a sample in which hits are shown more often than they occur.
T cruzi growth-1: inhibitors of T. cruzi proliferation. T. cruzi beta-gal in NIH3T3, GalScreen luminescence, 90 h. inhibition, % at 8.34 µM. hit rate 5.9% among 77,000;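 active = mean inhibition above about 93%, with at least 55% of replicates each passing it, limit read from the data, passing the limit was not always enough; inconclusive = only one of those two conditions holds; inactive = neither condition holds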
KDM4C inh: KDM4C (human) demethylase inhibition; Q9H3R0; GST-KDM4C 2-372, H3K9me3 peptide, LANCE TR-FRET; inhibition, % at 12.5 µM; hit rate 0.15% among 96,000; AID 720574;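 active = mean replicate inhibition above about 25%, with at least 55% of replicates also reaching it, limit read from the data, passing the limit was not always enough; inconclusive = only one of those two conditions met; inactive = neither condition met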
Target sequence (Q9H3R0 2-372 limits assumed): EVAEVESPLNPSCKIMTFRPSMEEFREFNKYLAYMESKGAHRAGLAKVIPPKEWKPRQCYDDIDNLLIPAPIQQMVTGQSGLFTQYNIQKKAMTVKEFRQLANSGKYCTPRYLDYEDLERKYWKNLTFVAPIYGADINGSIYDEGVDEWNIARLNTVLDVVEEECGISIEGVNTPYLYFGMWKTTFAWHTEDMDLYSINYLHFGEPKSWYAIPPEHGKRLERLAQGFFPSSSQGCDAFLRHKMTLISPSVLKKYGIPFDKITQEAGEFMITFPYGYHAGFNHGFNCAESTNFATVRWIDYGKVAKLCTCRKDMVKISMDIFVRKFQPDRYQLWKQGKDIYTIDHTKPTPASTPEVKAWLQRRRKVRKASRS
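material = GST-tagged GASC-1 (JMJD2C) catalytic fragment, aa 2-372 | amount = enzyme final amount 10 nM | medium = HEPES buffer, pH 7.5, plus ascorbate | also added = H3K9me3 peptide substrate, Fe(II), 2-oxoglutarate | dosing = single dose | times = 30 min demethylation and 1 h detection at room temperature | detection = LANCE TR-FRET | read-out basis = Fall in 671/618 emission ratio as inhibition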
IDH1 mut inh: inhibitors of human IDH1 R132H; hit rate 0.18% among 70,000; inhibition, % at 10 µM; O75874; IDH1 R132H reductase, diaphorase/resazurin fluorescence, 60 min; AID 624101; in the data active = inhibition above about 34%; inconclusive = no clear call, values can overlap the other calls; inactive = below about 11%;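 also: 0% = DMSO and 100% = no enzyme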
T cruzi growth-2: blocks T. cruzi growth in NIH3T3 host cells. shares compounds with T cruzi growth-1. T. cruzi beta-gal in NIH3T3, GalScreen luminescence, 90 h. inhibition, % at 8.35 µM. hit rate 72% among 5,600. AID 651739;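 active = mean replicate inhibition above about 95% and at least 55% of replicates individually reaching it, limit read from the data; inconclusive = only one of the two criteria is met; inactive = neither criterion is met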
T cruzi growth-3: blocks T. cruzi growth in NIH3T3 host cells; shares compounds with T cruzi growth-1; T. cruzi beta-gal in NIH3T3, GalScreen luminescence, 90 h; inhibition, % at 2.09 µM; hit rate 21% among 5,600; AID 651740;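 active = mean inhibition above about 95%, with at least 55% of replicates also reaching it, limit read from the data; inconclusive = meets just one of the two conditions; inactive = meets neither condition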;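 also: plate controls were neutral control median for no effect and positive control median for full effect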
3T3 cytotox: NIH/3T3 (mouse) viability loss | shares compounds with T cruzi growth-1 | NIH/3T3 viability, CellTiter-Glo ATP luminescence, 90 h | cytotoxicity (signal decrease), % at 8.35 µM | hit rate 14% among 5,600 | AID 651742;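 active = mean signal decrease across replicates above about 35% based on untreated-well scatter, with enough replicates individually passing, limit read from the data; inconclusive = no rule stated though some were filed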;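 also: 0% = median of neutral control wells and 100% = median of positive control wells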
NIH3T3 tox 2: kills mouse NIH/3T3 fibroblasts; shares compounds with T cruzi growth-1; NIH/3T3 viability, CellTiter-Glo ATP luminescence, 90 h; inhibition, % at 24.9 µM; hit rate 56% among 5,600;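 active = mean loss of cell viability signal at or above a set limit, and enough replicates individually reaching it; inconclusive = meets only the mean limit or only the replicate share; inactive = meets neither condition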;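 also: 0% = median of neutral control wells and 100% = median of positive control wells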
* marks the source's active call; other numbers are inactive results; u = inconclusive; x = not tested or not shown.

SMILES	T cruzi growth-1	KDM4C inh	IDH1 mut inh	T cruzi growth-2	T cruzi growth-3	3T3 cytotox	NIH3T3 tox 2
COc1ccc(NC(=O)Nc2ccc3c(c2)C(=O)N([C@@H](C)CO)C[C@@H](C)[C@H](CN(C)Cc2ccccc2)OCCCC[C@H](C)O3)cc1	100*	1	x	110*	42	9	35*
C[C@@H]1CCCCO[C@H](CN(C)Cc2ccccc2)[C@@H](C)CN([C@@H](C)CO)C(=O)c2cc(NC(=O)c3ccncc3)ccc2O1	98*	-1	3	16	-36	-18	-25
C[C@@H]1CCCCO[C@@H](CN(C)CC2CC2)[C@@H](C)CN([C@H](C)CO)C(=O)c2cc(NS(=O)(=O)c3ccc(Cl)cc3)ccc2O1	28	-2	3	x	x	x	x
CN(C(=S)Nc1ccccc1)C1CCC(C2OCCO2)CC1O (stereo not given)	x	x	1	x	x	x	x
C[C@@H]1CN([C@H](C)CO)S(=O)(=O)c2ccc(/C=C/c3ccccc3)cc2O[C@H]1CN(C)Cc1cccnc1	x	6	x	x	x	x	x
COc1ccc(NC(=O)Cc2c(OC)ccc3cc(Br)ccc23)c(OC)c1	x	x	0	x	x	x	x
O=C(Nc1ccc(F)cc1)N1CCCCN2[C@H](CO)[C@H](c3ccc(C#Cc4ccccc4)cc3)[C@@H]2C1	19	-3	x	x	x	x	x
C[C@@H]1CCCCO[C@H](CN(C)Cc2ccc3c(c2)OCO3)[C@H](C)CN([C@@H](C)CO)C(=O)c2cc(NC(=O)Nc3ccc(F)cc3)ccc2O1	105*	-2	x	105*	103*	8	104*
N#C[C@H]1[C@@H](c2ccc(C#CCC3CCCC3)cc2)[C@H](CO)N1C(=O)CN1CCOCC1	90	-1	x	x	x	x	x
COc1cccc(NC(=O)N(C)C[C@H]2Oc3ncc(C#Cc4cccnc4)cc3C(=O)N([C@H](C)CO)C[C@H]2C)c1	6	0	-2	x	x	x	x
Cc1ccc(-c2ccc([C@H]3[C@@H](CO)N4CCCCN(C(=O)Nc5ccccc5)C[C@H]34)cc2)cc1	57	-1	x	x	x	x	x
CN(C)CC(=O)N1[C@@H](C#N)[C@@H](c2ccc(C#CC3CCCCC3)cc2)[C@@H]1CO	42	4	x	x	x	x	x
CC(=O)c1ccc(OC(=O)C(Cc2ccccc2)N2C(=O)C3C4C=CC(C5CC45)C3C2=O)cc1 (stereo not given)	x	x	0	x	x	x	x
C[C@H]1CN([C@@H](C)CO)C(=O)c2cc(C#CC3CCCC3)cnc2O[C@@H]1CN(C)S(=O)(=O)c1cccc(F)c1	120*	1	x	105*	48	11	83*
C[C@H]1CN([C@@H](C)CO)C(=O)c2cc(C3=CCCCC3)cnc2O[C@@H]1CN(C)Cc1cccc(F)c1	29	0	-2	x	x	x	x
C[C@@H]1CN([C@H](C)CO)C(=O)c2cc(-c3cncnc3)cnc2O[C@@H]1CN(C)C(=O)Cc1ccccn1	-24	1	0	x	x	x	x
C[C@H]1CN([C@@H](C)CO)S(=O)(=O)c2ccc(-c3ccccc3F)cc2O[C@@H]1CN(C)S(C)(=O)=O	-48	x	-2	x	x	x	x
O=C(C[C@H]1CC[C@@H](NC(=O)c2ccc3c(c2)OCO3)[C@H](CO)O1)NC1Cc2ccccc2C1	-52	2	0	x	x	x	x
O=S(=O)(c1ccccc1)N1CCCCN2[C@H](CO)[C@H](c3ccc(C#Cc4cccnc4)cc3)[C@H]2C1	109*	3	x	114*	72	20	63*
C/C=C/c1ccc([C@@H]2[C@H](C#N)N(c3nc(CC)cs3)[C@H]2CO)cc1	104*	-3	x	105*	83	21	27*
O=C(CCCCCCC(=O)N/N=C/C1=CCCCC1)NO	x	x	0	x	x	x	x
N#Cc1ccc(-c2ccc3c(c2)[C@@H]2[C@@H](CCN2C(=O)C2CC2)[C@@H](CO)N3)cc1	104*	6	x	107*	85	-3	35*
